Laboratory results from ChEMBL document CHEMBL3608261, “Metabolically programmed iron chelators” (Bioorg Med Chem, 2015).

Assays:
Rattus norvegicus [1] = assay: Drug metabolism in Sprague-Dawley rat kidney assessed as (S)-4'-(5-carboxypentyloxy)-DADFT level at 300 umol/kg, sc after 0.5 to 1 hrs by HPLC analysis; format: ADME, organism-based; conditions: in vivo
How it was run: (§1)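 Single sc injection in male Sprague-Dawley rats (250–350 g) of the monosodium salt at 300 µmol/kg, n=3 per time point, killed by CO2 at 0.5–8 h. Plasma came from citrated cardiac blood; organs were frozen. Homogenates were made 1:3 in 0.5 N HClO4, given a methanol rinse, held 30 min at −20 °C, centrifuged, diluted in pH 3.0 phosphate/CH3CN and filtered. RP-amide HPLC, UV 310 nm; values are means, nmol/g wet weight or µM.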

Rattus norvegicus [2] = assay: Drug metabolism in Sprague-Dawley rat plasma assessed as (S)-4'-(carboxymethoxy)-DADFT level at 300 umol/kg, sc after 8 hrs by HPLC analysis; format: ADME, organism-based; conditions: in vivo; how it was run: as §1
Rattus norvegicus [3] = assay: Drug metabolism in Sprague-Dawley rat pancreas assessed as (S)-4'-(5-carboxypentyloxy)-DADFT level at 300 umol/kg, sc after 4 to 8 hrs by HPLC analysis; format: ADME, organism-based; conditions: in vivo; how it was run: as §1
Rattus norvegicus [4] = assay: Iron clearing efficiency in bile duct cannulated Sprague-Dawley rat assessed as clearance of iron in urine at 300 umol/kg, po measured at 3 hrs intervals for up to 48 hrs relative to control; format: functional
Rattus norvegicus [5] = assay: Drug metabolism in Sprague-Dawley rat pancreas assessed as (S)-4'-(5-carboxypentyloxy)-DADFT level at 300 umol/kg, sc after 0.5 to 8 hrs by HPLC analysis; format: ADME, organism-based; conditions: in vivo; how it was run: as §1
Rattus norvegicus [6] = assay: Drug metabolism in Sprague-Dawley rat heart assessed as (S)-4'-(carboxymethoxy)-DADFT level at 300 umol/kg, sc after 2 to 8 hrs by HPLC analysis; format: ADME, organism-based; conditions: in vivo; how it was run: as §1
Rattus norvegicus [7] = assay: Drug metabolism in Sprague-Dawley rat kidney assessed as (S)-4'-(3-carboxypropyloxy)-DADFT level at 300 umol/kg, sc after 8 hrs by HPLC analysis; format: ADME, organism-based; conditions: in vivo; how it was run: as §1
Rattus norvegicus [8] = assay: Drug metabolism in Sprague-Dawley rat pancreas assessed as parent compound level at 300 umol/kg, sc after 0.5 hrs by HPLC analysis; format: ADME, organism-based; conditions: in vivo; how it was run: as §1
Rattus norvegicus [9] = assay: Drug metabolism in Sprague-Dawley rat liver assessed as parent compound and metabolite level at 300 umol/kg, sc after 8 hrs by HPLC analysis; format: ADME, organism-based; conditions: in vivo
How it was run: (§2)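 Rats (male Sprague-Dawley, 250–350 g) were dosed sc once with the monosodium salt, 300 µmol/kg, three animals per time point up to 8 h. Plasma came from citrated cardiac blood; liver was frozen after CO2 euthanasia. Parent and metabolites were quantified by HPLC with UV at 310 nm against linear calibration curves (detection limit 0.25 µM, linear 1–1000 µM). Data are means.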

Rattus norvegicus [10] = assay: Drug metabolism in Sprague-Dawley rat heart assessed as parent compound level at 300 umol/kg, sc after 0.5 hrs by HPLC analysis; format: ADME, organism-based; conditions: in vivo; how it was run: as §1
[11] = Performance ratio, ratio of iron clearing efficiency in […] at 75 umol/kg, po to iron clearing efficiency in bile duct cannulated Sprague-Dawley rat at 300 umol/kg, po; format: functional
How it was run: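 Performance ratio = mean ICE in iron-overloaded Cebus apella (75 µmol/kg) divided by mean ICE in bile duct-cannulated rats (300 µmol/kg), by the same route.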

Rattus norvegicus [12] = assay: Drug metabolism in Sprague-Dawley rat liver assessed as (S)-4'-(5-carboxypentyloxy)-DADFT level at 300 umol/kg, sc after 0.5 to 1 hrs by HPLC analysis; format: ADME, organism-based; conditions: in vivo; how it was run: as §1
Rattus norvegicus [13] = assay: Toxicity in Sprague-Dawley rat assessed as mortality at 384 umol/kg, po qd for 10 days; format: organism-based; conditions: in vivo, 240 h
How it was run: (§3)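 Male Sprague-Dawley rats (n=5, 375–400 g) with normal iron stores, housed singly in metabolic cages and weighed daily. Drug given po by gavage as monosodium salt once daily for 10 days, dosed in the morning after overnight fast; fed ~3 h post-drug. Euthanized day 11; CBC, serum chemistries and 25 tissues/rat for outside histopathology; age-matched untreated controls.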

Rattus norvegicus [14] = assay: Drug metabolism in Sprague-Dawley rat kidney assessed as (S)-4'-(3-carboxypropyloxy)-DADFT level at 300 umol/kg, sc after 0.5 to 1 hrs by HPLC analysis; format: ADME, organism-based; conditions: in vivo; how it was run: as §1
Rattus norvegicus [15] = assay: Toxicity in Sprague-Dawley rat assessed as histopathology at 384 umol/kg, po qd for 10 days; format: organism-based; conditions: in vivo, 240 h; how it was run: as §3
Sapajus apella = assay: Iron clearing efficiency in bile duct cannulated Cebus apella assessed as clearance of iron in bile at 75 umol/kg, po measured at 3 hrs intervals for up to 48 hrs relative to control; format: functional
Rattus norvegicus [16] = assay: Drug metabolism in Sprague-Dawley rat heart assessed as (S)-4'-(5-carboxypentyloxy)-DADFT level at 300 umol/kg, sc up to 8 hrs by HPLC analysis; format: ADME, organism-based; conditions: in vivo; how it was run: as §1
Rattus norvegicus [17] = assay: Drug metabolism in Sprague-Dawley rat pancreas assessed as (S)-4'-(3-carboxypropyloxy)-DADFT level at 300 umol/kg, sc after 0.5 hrs by HPLC analysis; format: ADME, organism-based; conditions: in vivo; how it was run: as §1
Rattus norvegicus [18] = assay: Drug metabolism in Sprague-Dawley rat plasma assessed as parent compound and metabolite level at 300 umol/kg, sc after 8 hrs by HPLC analysis; format: ADME, organism-based; conditions: in vivo, read-out: Drug metabolism; how it was run: as §2
Rattus norvegicus [19] = assay: Drug metabolism in Sprague-Dawley rat liver assessed as parent compound and (S)-4'-(3-carboxypropyloxy)-DADFT level at 300 umol/kg, sc after 8 hrs by HPLC analysis; format: ADME, organism-based; conditions: in vivo; how it was run: as §1
Rattus norvegicus [20] = assay: Drug metabolism in Sprague-Dawley rat pancreas assessed as (S)-4'-(carboxymethoxy)-DADFT level at 300 umol/kg, sc after 4 to 8 hrs by HPLC analysis; format: ADME, organism-based; conditions: in vivo; how it was run: as §1
Rattus norvegicus [21] = assay: Toxicity in Sprague-Dawley rat assessed as BUN level in blood at 384 umol/kg, po qd for 10 days; format: organism-based; conditions: in vivo, 240 h
How it was run: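 Male Sprague-Dawley rats (n=5, 375–400 g) with normal iron stores were housed in metabolic cages. Drug was given po as the monosodium salt, once daily for 10 days at 384 µmol/kg/day. Rats were fasted overnight, dosed in the morning, and fed about 3 h post-drug. They were euthanized on day 11, and blood was taken for serum chemistry including BUN. Age-matched untreated rats served as controls.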

Rattus norvegicus [22] = assay: Drug metabolism in Sprague-Dawley rat plasma assessed as parent compound and metabolite level at 300 umol/kg, sc after 4 hrs by HPLC analysis; format: ADME, organism-based; conditions: in vivo; how it was run: as §2
Rattus norvegicus [23] = assay: Drug metabolism in Sprague-Dawley rat heart assessed as (S)-4'-(carboxymethoxy)-DADFT level at 300 umol/kg, sc after 0.5 hrs by HPLC analysis; format: ADME, organism-based; conditions: in vivo; how it was run: as §1
Rattus norvegicus [24] = assay: Drug metabolism in Sprague-Dawley rat kidney assessed as (S)-4'-(carboxymethoxy)-DADFT level at 300 umol/kg, sc after 0.5 hrs by HPLC analysis; format: ADME, organism-based; conditions: in vivo; how it was run: as §1
Rattus norvegicus [25] = assay: Drug metabolism in Sprague-Dawley rat kidney assessed as (S)-4'-(carboxymethoxy)-DADFT level at 300 umol/kg, sc after 1 hr by HPLC analysis; format: ADME, organism-based; conditions: in vivo; how it was run: as §1
Rattus norvegicus [26] = assay: Drug metabolism in Sprague-Dawley rat pancreas assessed as (S)-4'-(3-carboxypropyloxy)-DADFT level at 300 umol/kg, sc after 1 hr by HPLC analysis; format: ADME, organism-based; conditions: in vivo; how it was run: as §1
Rattus norvegicus [27] = assay: Drug metabolism in Sprague-Dawley rat heart assessed as (S)-4'-(carboxymethoxy)-DADFT level at 300 umol/kg, sc after 1 hr by HPLC analysis; format: ADME, organism-based; conditions: in vivo; how it was run: as §1
Rattus norvegicus [28] = assay: Drug metabolism in Sprague-Dawley rat pancreas assessed as (S)-4'-(3-carboxypropyloxy)-DADFT level at 300 umol/kg, sc after 4 to 8 hrs by HPLC analysis; format: ADME, organism-based; conditions: in vivo; how it was run: as §1
Rattus norvegicus [29] = assay: Drug metabolism in Sprague-Dawley rat kidney assessed as (S)-4'-(carboxymethoxy)-DADFT level at 300 umol/kg, sc after 2 hrs by HPLC analysis; format: ADME, organism-based; conditions: in vivo; how it was run: as §1
Rattus norvegicus [30] = assay: Iron clearing efficiency in bile duct cannulated Sprague-Dawley rat assessed as clearance of iron in bile at 300 umol/kg, po measured at 3 hrs intervals for up to 48 hrs relative to control; format: functional
How it was run: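 Non-iron-overloaded male Sprague-Dawley rats (400–450 g) with cannulated bile ducts received 300 µmol/kg po or sc. […] Bile was sampled every 3 h for up to 48 h and urine at 24 h intervals. ICE = (treated minus control iron excretion) / theoretical output (2:1 ligand:Fe) × 100 over 48 h. Mean ± SEM.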

Rattus norvegicus [31] = assay: Drug metabolism in Sprague-Dawley rat kidney assessed as (S)-4'-(carboxymethoxy)-DADFT level at 300 umol/kg, sc after 8 hrs by HPLC analysis; format: ADME, organism-based; conditions: in vivo; how it was run: as §1
Rattus norvegicus [32] = assay: Drug metabolism in Sprague-Dawley rat heart assessed as (S)-4'-(3-carboxypropyloxy)-DADFT level at 300 umol/kg, sc after 0.5 to 1 hrs by HPLC analysis; format: ADME, organism-based; conditions: in vivo; how it was run: as §1

## C[C@]1(C(=O)O)CSC(c2ccc(OCCCCCCO)cc2O)=N1
Rattus norvegicus [1]
  Drug metabolism: metabolite_detected
Rattus norvegicus [2]
  Drug metabolism: metabolite_detected
Rattus norvegicus [3]
  Drug metabolism: metabolite_notdetected
Rattus norvegicus [4]
  Activity: 4%
Rattus norvegicus [5]
  Drug metabolism: metabolite_notdetected
Rattus norvegicus [6]
  Drug metabolism: metabolite_notdetected
Rattus norvegicus [7]
  Drug metabolism: metabolite_notdetected
Rattus norvegicus [8]
  Drug metabolism: < 5 nmol/g
Rattus norvegicus [9]
  Drug metabolism: metabolite_detected
Rattus norvegicus [10]
  Drug metabolism: 26 nmol/g
[11]
  Ratio: 2.2
Rattus norvegicus [12]
  Drug metabolism: metabolite_detected
Rattus norvegicus [13]
  Activity: Non-toxic
Rattus norvegicus [14]
  Drug metabolism: 300 nmol/g
Rattus norvegicus [15]
  Activity: Non-toxic
Sapajus apella
  Activity: 90%
Rattus norvegicus [16]
  Drug metabolism: metabolite_notdetected
Rattus norvegicus [17]
  Drug metabolism: 19 nmol/g
Rattus norvegicus [18]
  concentration: 23 µM
Rattus norvegicus [19]
  Drug metabolism: metabolite_notdetected
Rattus norvegicus [20]
  Drug metabolism: metabolite_notdetected
Rattus norvegicus [21]
  Activity: 20 mg/dL
Rattus norvegicus [22]
  Drug metabolism: Not Active
Rattus norvegicus [23]
  Drug metabolism: 17 nmol/g
Rattus norvegicus [24]
  Drug metabolism: 156 nmol/g
Rattus norvegicus [25]
  Drug metabolism: 201 nmol/g
Rattus norvegicus [26]
  Drug metabolism: 23 nmol/g
Rattus norvegicus [27]
  Drug metabolism: 23 nmol/g
Rattus norvegicus [28]
  Drug metabolism: metabolite_notdetected
Rattus norvegicus [29]
  Drug metabolism: 161 nmol/g
Rattus norvegicus [30]
  Activity: 96%
Rattus norvegicus [31]
  Drug metabolism: 5 nmol/g
Rattus norvegicus [32]
  Drug metabolism: 46 nmol/g
